Measured values reported in ChEMBL document CHEMBL1157693, “Microwave assisted synthesis and antimicrobial activity of 2-quinoxalinone-3-hydrazone derivatives” (2010).
≈ marks a conversion by molar mass, not a printed value. Calls of active or inactive are those of the source. The rule behind the calls is not given here.

Columns and labels:
Format in all cases: functional
[1] = test system: Geobacillus stearothermophilus; assay: Antibacterial activity against Bacillus stearothermophilus NCIB 8222 after 24 hrs by agar well diffusion method; also: test concentration or dose not given here
In short: (§1)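 Agar well diffusion. Clinical isolates were first checked for viability, then grown in nutrient broth for 8 h at 37 °C. About 0.2 ml of broth culture was mixed into 18 ml molten diagnostic sensitivity test agar cooled to 45 °C and poured into plates. Compounds in DMSO went into bored wells, with streptomycin as reference. Plates stood 1 h for diffusion, then were incubated upright at 37 °C for 24 h. Clear inhibition zones were read in mm.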

[2] = test system: Staphylococcus aureus; assay: Antibacterial activity against Staphylococcus aureus NCIB 8588 after 72 hrs; details: NCIB 8588, 72 h
In short: (§2)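 MIC by the Russell and Furr method, run on selected Gram-positive and Gram-negative strains. Once the agar had set and its surface had dried, nutrient agar plates were streaked with overnight broth cultures. They were incubated at 37 °C for up to 72 h and scored for presence or absence of growth.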

[3] = test system: Pseudomonas aeruginosa; assay: Antibacterial activity against Pseudomonas aeruginosa NCIB 950 after 24 hrs by agar well diffusion method; in short: as §1; also: test concentration or dose not given here
[4] = test system: Geobacillus stearothermophilus; assay: Antibacterial activity against Bacillus stearothermophilus NCIB 8222 after 72 hrs; details: NCIB 8222, 72 h; in short: as §2
[5] = test system: Bacillus cereus; assay: Antibacterial activity against Bacillus cereus NCIB 6349 after 72 hrs; in short: as §2
[6] = test system: Bacillus anthracis; assay: Antibacterial activity against Bacillus anthracis after 72 hrs
[7] = test system: Bacillus anthracis; assay: Antibacterial activity against Bacillus anthracis after 24 hrs by agar well diffusion method
[8] = test system: Klebsiella pneumoniae; assay: Antibacterial activity against Klebsiella pneumoniae NCIB 418 after 24 hrs by agar well diffusion method; in short: as §1; also: test concentration or dose not given here
[9] = test system: Bacillus cereus; assay: Antibacterial activity against Bacillus cereus NCIB 6349 after 24 hrs by agar well diffusion method; in short: as §1; also: test concentration or dose not given here
[10] = test system: Klebsiella pneumoniae; assay: Antibacterial activity against Klebsiella pneumoniae NCIB 418 after 72 hrs; in short: as §2
[11] = test system: Staphylococcus aureus; assay: Antibacterial activity against Staphylococcus aureus NCIB 8588 after 24 hrs by agar well diffusion method; in short: as §1; also: test concentration or dose not given here
[12] = test system: Shigella dysenteriae; assay: Antibacterial activity against Shigella dysenteriae after 24 hrs by agar well diffusion method
[13] = test system: Pseudomonas fluorescens; assay: Antibacterial activity against Pseudomonas fluorescens NCIB 3756 after 24 hrs by agar well diffusion method; in short: as §1; also: test concentration or dose not given here
[14] = test system: Escherichia coli; assay: Antibacterial activity against Escherichia coli NCIB 86 after 72 hrs; in short: as §2
[15] = test system: Candida albicans; assay: Antifungal activity against Candida albicans after 3 days by agar well diffusion method
[16] = test system: Bacillus subtilis; assay: Antibacterial activity against Bacillus subtilis NCIB 3610 after 72 hrs; details: NCIB 3610, 72 h; in short: as §2
[17] = test system: Shigella dysenteriae; assay: Antibacterial activity against Shigella dysenteriae after 72 hrs
In short: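 MIC by agar dilution: compound-containing nutrient agar was set and surface-dried, then streaked with overnight broth culture of the clinical isolate. Incubated at 37 °C for up to 72 h and scored for presence or absence of growth. Streptomycin was the reference.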

[18] = test system: Bacillus subtilis; assay: Antibacterial activity against Bacillus subtilis NCIB 3610 after 24 hrs by agar well diffusion method; in short: as §1; also: test concentration or dose not given here
[19] = test system: Escherichia coli; assay: Antibacterial activity against Escherichia coli NCIB 86 after 24 hrs by agar well diffusion method; in short: as §1; also: test concentration or dose not given here

Row | Structure (SMILES) | inhibition zone (IZ) [1] [mm] | MIC [2] [µg/mL] | inhibition zone (IZ) [3] [mm] | MIC [4] [µg/mL] | MIC ([5]; NCIB 6349, 72 h) [µg/mL] | MIC [6] [µg/mL] | inhibition zone (IZ) [7] [mm] | inhibition zone (IZ) [8] [mm] | inhibition zone (IZ) [9] [mm] | MIC ([10]; NCIB 418, 72 h) [µg/mL] | inhibition zone (IZ) [11] [mm] | inhibition zone (IZ) [12] [mm] | inhibition zone (IZ) [13] [mm] | MIC ([14]; NCIB 86, 72 h) [µg/mL] | inhibition zone (IZ) [15] | MIC [16] [µg/mL] | MIC [17] | inhibition zone (IZ) [18] [mm] | inhibition zone (IZ) [19] [mm] | further results
1 | C/C(=N\Nc1nc2ccccc2[nH]c1=O)c1cc2cc(Br)ccc2oc1=O | 29 | 62.5 (≈ 147 µM) | 0 | 7.8 (≈ 18.3 µM) | 62.5 (≈ 147 µM) | 62.5 (≈ 147 µM) | 16 | 18 | 15 | 62.5 (≈ 147 µM) | 14 | 0 | 0 | 62.5 (≈ 147 µM) | 21 mm | 7.8 (≈ 18.3 µM) | inactive | 30 | 18 | –
2 | O=C1Nc2ccccc2/C1=N/Nc1nc2ccccc2[nH]c1=O | 13 | 31.3 (≈ 103 µM) | 17 | 62.5 (≈ 205 µM) | – | 125 (≈ 409 µM) | 11 | 12 | 0 | 62.5 (≈ 205 µM) | 19 | 0 | 0 | 125 (≈ 409 µM) | 20 mm | 62.5 (≈ 205 µM) | 15.6 µg/mL (≈ 51.1 µM) | 14 | 10 | MIC [5]: inactive
3 | CN[C@@H]1[C@H](O[C@H]2[C@H](O[C@H]3[C@H](O)[C@@H](O)[C@H](N=C(N)N)[C@@H](O)[C@@H]3N=C(N)N)O[C@@H](C)[C@]2(O)C=O)O[C@@H](CO)[C@H](O)[C@H]1O [STREPTOMYCIN] | 23 | 7.8 (≈ 13.4 µM) | 0 | 7.8 (≈ 13.4 µM) | 7.8 (≈ 13.4 µM) | 31.3 (≈ 53.8 µM) | 18 | 0 | 28 | – | 21 | 22 | 30 | – | inactive | 15.6 (≈ 26.8 µM) | 15.6 µg/mL (≈ 26.8 µM) | 20 | 0 | MIC [10]: inactive; MIC [14]: inactive
4 | C/C(=N\Nc1nc2ccccc2[nH]c1=O)c1cc2ccccc2oc1=O | 28 | 31.3 (≈ 90.4 µM) | 0 | 31.3 (≈ 90.4 µM) | 31.3 (≈ 90.4 µM) | 62.5 (≈ 180 µM) | 18 | 20 | 20 | 31.3 (≈ 90.4 µM) | 15 | 0 | 0 | 31.3 (≈ 90.4 µM) | 29 mm | 7.8 (≈ 22.5 µM) | inactive | 32 | 30 | –
